Here are results for eight compounds from ChEMBL document CHEMBL3091283, “Selective cannabinoid receptor type 2 (CB2) agonists: optimization of a series of purines leading to the identification of a clinical candidate for the treatment of osteoarthritic pain” (J Med Chem, 2013).

The nature of data set [1]: AUC in Sprague-Dawley rat at 3 mg/kg, po. The class given is ADME, organism-based. Details: dose 3 mg/kg, route oral. The settings on record: plasma.
Data set [2] is described as follows: AUC in Sprague-Dawley rat at 1 mg/kg, iv and 1 mg/kg, po. The class given is ADME, organism-based. The following applies: plasma. The method in brief: (§1)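 Male Sprague-Dawley rats dosed 1 mg/kg iv and 1 mg/kg po. Clearance, volume of distribution, oral half-life, AUC, Cmax and bioavailability calculated from plasma levels.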
Data set [3] can be described thus: Aqueous solubility in simulated GI fluid at pH 6.8. The data set is classed as physicochemical.
A short description of data set [4]: Volume of distribution in Beagle dog at 1 mg/kg, iv and 3 mg/kg, po. The data set is classed as ADME, organism-based, Canis lupus familiaris. The following applies: in vivo. The method in brief: (§2)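 Male beagle dogs given 1 mg/kg iv and 3 mg/kg po. Plasma PK parameters derived: clearance, volume of distribution, oral half-life, AUC, Cmax and oral bioavailability.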

The subject of data set [5] is MDR1. Kind of data set: MDR1-mediated transport in MDCK cells assessed as permeability from basolateral to apical side at 5 uM. The class given is ADME, cell-based, Canis lupus familiaris. The following applies: dog, read-out: permeability. The method in brief: (§3)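 Transport measured across MDCK-MDR1 monolayers at 5 μM, with and without inhibitor. A→B and B→A fluxes recorded in cm/s × 10−6; efflux ratio taken as B→A over A→B.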

Data set [6] can be described thus: Cmax in Sprague-Dawley rat at 1 mg/kg, iv and 1 mg/kg, po. The data set is classed as ADME, organism-based. The settings on record: in vivo. An outline of the steps:
as §1

Data set [7] in a line: Oral bioavailability in Beagle dog at 3 mg/kg. The settings on record: in vivo. The class given is ADME, organism-based, Canis lupus familiaris. The method in brief:
as §2

Data set [8] can be described thus: Volume of distribution in Sprague-Dawley rat at 1 mg/kg, iv. The data set is classed as ADME, organism-based. The settings on record: in vivo. Also noted: dose 1 mg/kg, route intravenous. The method in brief: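 Male Sprague–Dawley rats were given 1 mg/kg iv. Clearance and volume of distribution were derived from plasma pharmacokinetics.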
Data set [9] can be described thus: Oral bioavailability in Sprague-Dawley rat at 1 mg/kg. The class given is ADME, organism-based. The following applies: in vivo. The method in brief:
as §1

Data set [10] is described as follows: AUC in Beagle dog at 1 mg/kg, iv and 3 mg/kg, po. The data set is classed as ADME, organism-based, Canis lupus familiaris. The settings on record: plasma. An outline of the steps: as §2
The nature of data set [11]: Cmax in Beagle dog at 1 mg/kg, iv and 3 mg/kg, po. The data set is classed as ADME, organism-based, Canis lupus familiaris. The settings on record: in vivo. The method in brief: as §2
For data set [12], the system named is MDR1. Briefly: MDR1-mediated transport in MDCK cells assessed as permeability from apical to basolateral side at 5 uM. The class given is ADME, cell-based, Canis lupus familiaris. The following applies: dog, read-out: permeability. An outline of the steps: as §3
Data set [13] can be described thus: Lipophilicity, log P of the compound. The class given is physicochemical. The following applies: octanol/water.
A short description of data set [14]: Ratio of drug level in brain to plasma in rat. The class given is ADME. The following applies: read-out: BPR.

As usually defined, the AUC is concentration integrated over time. A lower AUC goes with low exposure. By solubility is commonly meant the dissolved amount per volume that the medium holds. The Cmax is the maximum level reached in the sampled fluid or tissue. A word on the bioavailability: it is the share of a dose that reaches the circulation, judged against a reference dose that is usually intravenous. A word on the logP: it is the decadic logarithm of the partition coefficient of the neutral form, usually between octanol and water.

Molecules are shown by their SMILES.

`COCCn1c(-c2ccccc2Cl)nc2c(N3CCN(CCF)CC3)nc(C)nc21.Cl` registered an AUC in data set [1] of under 50 ng·h/mL.

For `Cc1nc(N2CCN(C)CC2)c2nc(-c3ccccc3Cl)n(CCS(C)(=O)=O)c2n1.Cl`, the AUC amounted to 312 ng·h/mL in data set [2] and 286 ng·h/mL in [10]. The compound also had a solubility in data set [3] of over 100 µM. The Vd in data set [4] is 9.2 L/kg; in data set [8] it was 1.9 L/kg. For the same compound, in the data set with MDR1 [5], the Papp B→A at 5 µM was 43 ×10⁻⁶ cm/s. Also, the Cmax turned out to be 76 ng/mL in [6] and 62 ng/mL in data set [11]. Also, the bioavailability in [7] came out at 60%; in [9] it was 43%. Further, the Papp A→B at 5 µM in the data set with MDR1 [12] is 42 ×10⁻⁶ cm/s.

In data set [13], `Cc1nc(N2CCN(C)CC2)c2nc(-c3ccccc3Cl)n([C@@H]3CCOC3)c2n1` registered a logP of 3.2.

For the compound `CCN1CCN(c2nc(C)nc3c2nc(-c2ccccc2Cl)n3CC2CCOCC2)CC1.Cl`, the Vd in data set [8] worked out at 5 L/kg. The compound also showed a logP in [13] of 3.4. The same compound displayed a bioavailability in data set [9] of 27%.

`Cc1nc(N2CCN(C)CC2)c2nc(-c3ccccc3Cl)n(C3CCOCC3)c2n1.Cl`: the AUC in data set [2] came to 265 ng·h/mL; in data set [10] it was 1940 ng·h/mL. Also, the solubility in [3] was over 100 µM. The Vd was found to be 5.5 L/kg in [4] and 6 L/kg in data set [8]. Also, in the data set on MDR1 [5], the Papp B→A at 5 µM is 3.1 ×10⁻⁶ cm/s. Also, the Cmax in data set [6] was determined as 60 ng/mL; in data set [11] it was 352 ng/mL. In addition, the bioavailability in data set [7] came out at 76%; in data set [9] it was 67%. The same compound came in with a log partition coefficient (logP) in data set [13] of 3.1. Besides, in [14], the Kp came to 0.9. In addition, in the data set with MDR1 [12], the Papp A→B at 5 µM came out at 3.1 ×10⁻⁶ cm/s.

Consider `CCN1CCN(c2nc(C)nc3c2nc(-c2ccccc2Cl)n3C)CC1.Cl`, for which, in data set [3], the solubility was over 100 µM.

Turning to `CCN1CCN(c2nc(C)nc3[nH]c(-c4ccccc4Cl)nc23)CC1`, the logP in data set [13] worked out at 3.7.

Take `CCN1CCN(c2nc(C)nc3c2nc(-c2ccccc2Cl)n3CCOC)CC1.Cl`: in data set [1], the AUC was under 50 ng·h/mL.
